Reference: ChEMBL document CHEMBL1138320, “Discovery of potent & selective inhibitors of activated thrombin-activatable fibrinolysis inhibitor for the treatment of thrombosis” (J Med Chem, 2007)

What was measured:
[1] = target: T1, Carboxypeptidase B2 (Homo sapiens, UniProt Q96IY4); experiment: Inhibition of human TAFIa
T1 sequence (Q96IY4 whole entry): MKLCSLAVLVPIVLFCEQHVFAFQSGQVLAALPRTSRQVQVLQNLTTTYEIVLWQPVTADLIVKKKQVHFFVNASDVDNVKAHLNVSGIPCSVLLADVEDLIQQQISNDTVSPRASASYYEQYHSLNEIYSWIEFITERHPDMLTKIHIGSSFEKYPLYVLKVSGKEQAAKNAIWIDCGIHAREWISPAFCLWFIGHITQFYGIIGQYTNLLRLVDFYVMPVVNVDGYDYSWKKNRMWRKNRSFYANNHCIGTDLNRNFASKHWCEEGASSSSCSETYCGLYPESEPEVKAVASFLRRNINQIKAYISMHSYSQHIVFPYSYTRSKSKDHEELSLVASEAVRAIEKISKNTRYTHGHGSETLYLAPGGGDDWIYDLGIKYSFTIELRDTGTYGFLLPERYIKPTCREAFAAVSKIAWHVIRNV

[2] = Selectivity for bovine pancreatic carboxypeptidase A over porcine pancreatic carboxypeptidase B
[3] = Hydrophilicity, log D of the compound; assay type: physicochemical; details: octanol/water
[4] = Plasma clearance in dog at 0.6 mg/kg, iv; assay type: ADME, organism-based, Canis lupus familiaris; design: dose 0.6 mg/kg, route intravenous
How it was run: (§1)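 Single iv bolus of 0.6 mg/kg given to a dog. Total plasma clearance, volume of distribution and terminal elimination half-life were derived from the plasma pharmacokinetics.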

[5] = Volume of distribution in dog at 0.6 mg/kg, iv; assay type: ADME, organism-based, Canis lupus familiaris; design: dose 0.6 mg/kg, route intravenous; details: in vivo, read-out: Vdss; how it was run: as §1
[6] = Renal elimination in dog at 0.6 mg/kg, iv by urinary excretion studies; assay type: ADME, organism-based, Canis lupus familiaris; design: dose 0.6 mg/kg, route intravenous; details: urine, read-out: Activity
How it was run: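 Urinary excretion study in a dog after an iv dose. Unchanged drug recovered in the urine was quantified as a percentage of the dose.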

[7] = Terminal elimination in dog at 0.6 mg/kg, iv; assay type: ADME, organism-based, Canis lupus familiaris; design: dose 0.6 mg/kg, route intravenous; details: in vivo; how it was run: as §1
[8] = Bioavailability in dog at 1 mg/kg, po; assay type: ADME, organism-based, Canis lupus familiaris; details: in vivo
How it was run: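 Oral dosing at 1 mg/kg in dog for pharmacokinetic studies. Oral bioavailability was derived relative to iv dosing.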

[9] = Bioavailability in rat; assay type: ADME, organism-based; details: in vivo
[10] = Oral bioavailability in human; assay type: ADME, organism-based; details: in vivo
How it was run: (§2)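 Human pharmacokinetics after iv and oral dosing. Oral bioavailability and Tmax were determined, including with and without co-administration with food.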

[11] = Tmax in human; assay type: ADME, organism-based; details: in vivo; how it was run: as §2
[12] = system: Oryctolagus cuniculus; experiment: Antithrombotic efficacy in anesthetized rabbit assessed as inhibition of thrombus formation at 800 nM relative to control; assay type: functional
How it was run: (§3)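 Anesthetized rabbits given compound by iv infusion to reach projected free plasma levels of about 8, 80 or 800 nM. Thrombus weight (thrombus formation) was compared with vehicle-treated animals. t-PA at 10 µg/kg/min served as comparator. Group sizes were n = 3–6, with vehicle n = 5–13.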

[13] = system: Oryctolagus cuniculus; experiment: Inhibition of thrombus weight in iv dosed anesthetized rabbit at 80 nM relative to control; assay type: functional; how it was run: as §3
[14] = target: T2, Carboxypeptidase B (Sus scrofa, UniProt P09955); experiment: Inhibition of porcine pancreatic carboxypeptidase B
T2 sequence (P09955 whole entry): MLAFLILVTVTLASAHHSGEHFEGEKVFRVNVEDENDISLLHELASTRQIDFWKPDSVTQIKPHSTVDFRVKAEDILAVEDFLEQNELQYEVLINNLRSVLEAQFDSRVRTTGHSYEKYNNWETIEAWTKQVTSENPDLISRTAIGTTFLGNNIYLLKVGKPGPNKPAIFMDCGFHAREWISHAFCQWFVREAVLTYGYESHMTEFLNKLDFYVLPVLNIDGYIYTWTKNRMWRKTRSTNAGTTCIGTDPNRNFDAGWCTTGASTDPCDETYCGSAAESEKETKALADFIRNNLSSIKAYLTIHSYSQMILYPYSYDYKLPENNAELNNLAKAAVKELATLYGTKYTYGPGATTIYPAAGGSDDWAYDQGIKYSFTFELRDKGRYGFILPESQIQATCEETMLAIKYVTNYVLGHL

[15] = target: T3, Carboxypeptidase N catalytic chain (Homo sapiens, UniProt P15169); experiment: Inhibition of human plasma carboxypeptidase N; assay type: cell-free
T3 sequence (P15169 whole entry): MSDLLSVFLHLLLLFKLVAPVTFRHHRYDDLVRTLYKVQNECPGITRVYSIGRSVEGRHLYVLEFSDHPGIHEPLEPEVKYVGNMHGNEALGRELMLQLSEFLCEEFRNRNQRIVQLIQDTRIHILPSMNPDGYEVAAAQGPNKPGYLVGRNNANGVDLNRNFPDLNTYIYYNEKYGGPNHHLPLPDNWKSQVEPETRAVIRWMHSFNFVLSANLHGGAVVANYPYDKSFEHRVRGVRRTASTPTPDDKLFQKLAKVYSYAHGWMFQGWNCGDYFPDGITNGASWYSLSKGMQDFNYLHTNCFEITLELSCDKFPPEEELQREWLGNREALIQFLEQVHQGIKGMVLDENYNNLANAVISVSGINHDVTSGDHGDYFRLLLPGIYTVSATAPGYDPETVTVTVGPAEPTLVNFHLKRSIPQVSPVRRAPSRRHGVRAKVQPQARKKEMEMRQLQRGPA

Row | SMILES | Ki [1] [nM] | further results
1 | NCCCC(CS)C(=O)O (racemic) | 300 | 
2 | NCCN[C@H](Cc1c[nH]cn1)C(=O)O | 17000 | 
3 | CC(C)n1cnc(C[C@H](NCCN)C(=O)O)c1 | 430 | 
4 | CCCCCn1cnc(C[C@H](NCCN)C(=O)O)c1 | 160 | 
5 | CCn1cnc(C[C@H](NCCN)C(=O)O)c1 | 250 | 
6 | CCCCn1cnc(C[C@H](NCCN)C(=O)O)c1 | 70 | 
7 | O=C(O)C(CS)Cc1ccccc1 (racemic) |  | Selectivity ratio [2]: > 10000
8 | CCCn1cnc(C[C@H](CCCN)C(=O)O)c1 [UK-396,082] | 10 | logD [3]: -2.8; clearance [4]: 3.1 mL/min/kg; Vd [5]: 0.35 L/kg; dose excreted [6]: 96%; half-life [7]: 1.4 h; bioavailability [8]: 42%; bioavailability [9]: 20%; bioavailability [10]: 23%; Tmax [11]: 4 h; Inhibition [12]: 36%; Inhibition [13]: 37%
9 | Cn1cnc(C[C@H](NCCN)C(=O)O)c1 | 235 | 
10 | NCCN[C@@H](Cc1cn(CCCO)cn1)C(=O)O | 111 | 
11 | NCCN[C@@H](Cc1cn(CC2CCC2)cn1)C(=O)O | 124 | 
12 | CCCn1cnc(CC(CCCN)C(=O)O)c1 (racemic) | 46 | 
13 | NCCCC(Cc1c[nH]cn1)C(=O)O (racemic) | 140 | 
14 | NC(N)=NCCCC(CS)C(=O)O (racemic) | 4 | Ki [14]: 0.42 nM; Ki [15]: 2 nM
15 | CCCn1cnc(C[C@H](NCCN)C(=O)O)c1 | 84 | 
16 | NCCN[C@@H](Cc1cn(Cc2ccccc2)cn1)C(=O)O | 269 | 
17 | CCCn1cnc(C[C@@H](CCCN)C(=O)O)c1 | > 700 | 
18 | NCCN[C@@H](Cc1cn(CCc2ccccc2)cn1)C(=O)O | 140 | 
19 | CC(C)Cn1cnc(C[C@H](NCCN)C(=O)O)c1 | 100 | 
20 | NCCN[C@@H](Cc1c[nH]cn1)C(=O)O |  | Ki [15]: > 10000 nM
